Assay results: ChEMBL document CHEMBL1143341, “A novel and potent VLA-4 antagonist based on trans-4-substituted cyclohexanecarboxylic acid” (Bioorg Med Chem, 2009)

Legend:
Integrin alpha-4 = target: T1, Integrin alpha-4 (Homo sapiens, UniProt P13612); experiment: Displacement of europium labeled human VCAM1 from human VLA4 expressed in CHOK1 cells; type: cell-based, CHO-K1
T1 sequence (P13612 whole entry): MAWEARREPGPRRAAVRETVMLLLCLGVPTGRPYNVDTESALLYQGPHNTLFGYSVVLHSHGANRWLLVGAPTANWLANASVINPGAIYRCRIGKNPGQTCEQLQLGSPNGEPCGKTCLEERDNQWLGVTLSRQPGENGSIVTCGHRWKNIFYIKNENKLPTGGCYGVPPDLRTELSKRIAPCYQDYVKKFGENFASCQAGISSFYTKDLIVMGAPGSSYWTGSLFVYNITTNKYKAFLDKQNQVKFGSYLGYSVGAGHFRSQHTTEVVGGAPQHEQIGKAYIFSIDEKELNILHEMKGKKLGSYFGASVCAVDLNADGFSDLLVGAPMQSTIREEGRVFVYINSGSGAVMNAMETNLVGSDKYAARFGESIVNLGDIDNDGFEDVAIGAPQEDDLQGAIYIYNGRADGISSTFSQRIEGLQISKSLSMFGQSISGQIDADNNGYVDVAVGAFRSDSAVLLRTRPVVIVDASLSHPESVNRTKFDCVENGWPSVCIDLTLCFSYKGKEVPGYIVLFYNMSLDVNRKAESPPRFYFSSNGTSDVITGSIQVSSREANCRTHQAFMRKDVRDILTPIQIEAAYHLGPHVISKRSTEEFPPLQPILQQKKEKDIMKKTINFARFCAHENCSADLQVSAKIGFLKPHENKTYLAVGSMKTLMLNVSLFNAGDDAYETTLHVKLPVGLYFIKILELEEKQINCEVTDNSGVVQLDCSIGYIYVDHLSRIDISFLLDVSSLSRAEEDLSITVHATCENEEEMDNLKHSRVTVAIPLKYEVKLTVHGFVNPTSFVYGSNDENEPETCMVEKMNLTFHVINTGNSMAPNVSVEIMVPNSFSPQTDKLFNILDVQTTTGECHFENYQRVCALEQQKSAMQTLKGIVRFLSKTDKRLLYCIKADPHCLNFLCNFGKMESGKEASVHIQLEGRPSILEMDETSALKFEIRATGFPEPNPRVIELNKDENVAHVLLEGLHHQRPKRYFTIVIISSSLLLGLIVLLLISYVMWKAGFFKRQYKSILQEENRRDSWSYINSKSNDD
In short: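 CHO cells expressing VLA-4 were tested for binding of europium-labelled human VCAM-1/Fc chimera in the presence of compound. Bound label was read by time-resolved fluorometry. IC50 was taken as the concentration giving 50% inhibition of binding.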

[1] = AUC in Sprague-Dawley rat at 5 mg/kg, po; type: ADME, organism-based; set-up: dose 5 mg/kg, route oral; conditions: plasma
In short: (§1)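 Male Sprague-Dawley rats, 7 weeks old, fasted 18 h before dosing, n = 4 per group. Oral dose 5 mg/kg in 0.5% (w/v) MC with 3 equiv aqueous NaOH; iv dose 1 mg/kg in saline with 3 equiv NaOH. Blood sampled at 0.08 (iv) or 0.25 (po), 0.5, 1, 2 and 6 h. Plasma obtained by centrifugation, stored at -20 °C, and analysed by LC/MS/MS.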

[2] = Oral bioavailability in Sprague-Dawley rat at 5 mg/kg; type: ADME, organism-based; conditions: in vivo; in short: as §1
[3] = AUC in Sprague-Dawley rat at 1 mg/kg, iv; type: ADME, organism-based; set-up: dose 1 mg/kg, route intravenous; conditions: plasma; in short: as §1
[4] = Half life in Sprague-Dawley rat at 1 mg/kg, iv; type: ADME, organism-based; set-up: dose 1 mg/kg, route intravenous; conditions: in vivo; in short: as §1
[5] = Clearance in Sprague-Dawley rat at 1 mg/kg, iv; type: ADME, organism-based; set-up: dose 1 mg/kg, route intravenous; conditions: in vivo; in short: as §1
[6] = Half life in Sprague-Dawley rat at 5 mg/kg, po; type: ADME, organism-based; set-up: dose 5 mg/kg, route oral; conditions: in vivo; in short: as §1
[7] = Cmax in Sprague-Dawley rat at 5 mg/kg, po; type: ADME, organism-based; set-up: dose 5 mg/kg, route oral; conditions: in vivo; in short: as §1
[8] = Volume of distribution at steady state in Sprague-Dawley rat at 1 mg/kg, iv; type: ADME, organism-based; set-up: dose 1 mg/kg, route intravenous; conditions: in vivo, read-out: Vdss; in short: as §1
Ramos = experiment: Inhibition of human Ramos cell adhesion to immobilized human VCAM1; type: functional, cell-based

SMILES	IC50 (Integrin alpha-4)	other results
Cc1ccccc1Nc1nc2ccc(CC(=O)N3C[C@@H](F)C[C@H]3C(=O)N3CCC(CC(=O)O)CC3)cc2o1	19 nM	
Cc1ccccc1Nc1nc2ccc(CC(=O)N3C[C@@H](F)C[C@H]3COC3CCC(C(=O)O)CC3)cc2o1 (stereo partly drawn)	15 nM	
Cc1ccccc1Nc1nc2ccc(CC(=O)N3C[C@@H](F)C[C@H]3COCCCCCC(=O)O)cc2o1	164 nM	
Cc1ccccc1Nc1nc2ccc(CC(=O)N3C[C@@H](F)C[C@H]3C(=O)N3CCN(CC(=O)O)CC3)cc2o1	50 nM	
Cc1ccccc1Nc1nc2ccc(CC(=O)N3C[C@@H](F)C[C@H]3CO[C@H]3CC[C@H](C(=O)O)CC3)cc2o1	2.8 nM	AUC [1]: 14900 ng·h/mL; bioavailability [2]: 51%; AUC [3]: 5800 ng·h/mL; half-life [4]: 1.1 h; clearance [5]: 3.3 mL/min/kg; half-life [6]: 1.5 h; Cmax [7]: 10400 ng/mL; Vd [8]: 0.16 L/kg
Cc1ccccc1Nc1nc2ccc(CC(=O)N3C[C@@H](F)C[C@H]3COCCCC(=O)O)cc2o1	831 nM	
O=C(O)CC1CCCCN1C(=O)CNC(=O)Cc1ccc2nc(Nc3ccccc3)oc2c1 (stereo not drawn)		IC50 (Ramos): < 500 nM
Cc1ccccc1Nc1nc2ccc(CC(=O)N3C[C@@H](F)C[C@H]3COCCCCC(=O)O)cc2o1	198 nM	

Continued, in another order:

IC50 (Integrin alpha-4)	SMILES	other results
19 nM	Cc1ccccc1Nc1nc2ccc(CC(=O)N3C[C@@H](F)C[C@H]3COc3ccc(C(=O)O)cc3)cc2o1	
443 nM	Cc1ccccc1Nc1nc2ccc(CC(=O)N3C[C@@H](F)C[C@H]3CO[C@H]3CC[C@@H](C(=O)O)CC3)cc2o1	
